# Legend:
# [1] = Ratio of GI50 for wild-type MDCK2 cells to IC50 for human ABCG2 expressed in MDCK2 cells
# [2] = Cytotoxicity against wild-type MDCK2 cells assessed as reduction in cell viability after 72 hrs by MTT assay; format: cell-based, Canis lupus familiaris; conditions: dog, wild-type MDCK2 (MDCK-II) cells
# In short: (§1)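 MDCK II cells retrovirally transfected with human ABCG2-GFP cDNA, and wild-type MDCK II, in DMEM with 10% FBS. Seeded at 3 x 10^3 cells/well and attached 6 h at 37 °C, 5% CO2. Compounds up to 100 µM for 72 h. Controls were 10% DMSO and medium. MTT (5 mg/ml) added for 1 h, read at 570 nm minus 690 nm. Data normalised; GI50 from variable-slope sigmoidal fit.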
# [3] = Ratio of GI50 for MDCK2 cells expressing human ABCG2 to IC50 for human ABCG2 expressed in MDCK2 cells
# [4] = target: T1, Broad substrate specificity ATP-binding cassette transporter ABCG2 (Homo sapiens, UniProt Q9UNQ0); experiment: Inhibition of human ABCG2 expressed in baculovirus infected Sf9 cell membrane assessed as inhibition of vanadate sensitive ATPase activity at 1 uM after 20 mins by colorimetric method; conditions: sf9, 20 min
# T1 sequence (Q9UNQ0 whole entry): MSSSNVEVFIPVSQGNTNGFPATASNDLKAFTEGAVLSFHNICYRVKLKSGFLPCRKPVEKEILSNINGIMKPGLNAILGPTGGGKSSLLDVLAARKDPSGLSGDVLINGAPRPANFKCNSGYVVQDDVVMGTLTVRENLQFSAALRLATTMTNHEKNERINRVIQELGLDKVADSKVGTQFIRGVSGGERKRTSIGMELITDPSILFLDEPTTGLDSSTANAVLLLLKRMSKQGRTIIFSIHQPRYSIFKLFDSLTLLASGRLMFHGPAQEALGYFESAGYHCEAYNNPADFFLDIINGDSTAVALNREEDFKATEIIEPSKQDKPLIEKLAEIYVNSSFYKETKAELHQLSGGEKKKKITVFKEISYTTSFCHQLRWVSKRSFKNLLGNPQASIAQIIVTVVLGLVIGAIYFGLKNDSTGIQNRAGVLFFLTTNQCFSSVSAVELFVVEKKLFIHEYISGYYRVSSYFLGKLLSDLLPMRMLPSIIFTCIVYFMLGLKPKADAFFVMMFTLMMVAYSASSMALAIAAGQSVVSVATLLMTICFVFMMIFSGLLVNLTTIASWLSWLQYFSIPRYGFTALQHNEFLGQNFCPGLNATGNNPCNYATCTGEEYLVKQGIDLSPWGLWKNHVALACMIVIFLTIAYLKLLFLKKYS
# [5] = Cytotoxicity against MDCK2 cells expressing human ABCG2 assessed as reduction in cell viability after 72 hrs by MTT assay; format: ADME, cell-based, Canis lupus familiaris; conditions: dog, MDCK2 (MDCK-II) cells expressing human ABCG2; in short: as §1
# [6] = target: T1, Broad substrate specificity ATP-binding cassette transporter ABCG2; experiment: Inhibition of human ABCG2 expressed in MDCK2 cells assessed as reduction in pheophorbide A efflux pre-incubated for 30 mins before pheophorbide A addition and measured for 120 mins by flow cytometry; conditions: read-out: IC50
# [7] = target: T1, Broad substrate specificity ATP-binding cassette transporter ABCG2; experiment: Inhibition of human ABCG2 expressed in MDCK2 cells assessed as reduction in Hoechst 33342 efflux pre-incubated for 30 mins before Hoechst 33342 addition and measured for 120 mins by microplate reader analysis; format: cell-based; conditions: read-out: IC50
# In short: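 Compound dilutions up to 10 µM (from 10 mM DMSO stocks) pre-incubated 30 min at 37 °C. Hoechst 33342 then added from 6 µM solution. Fluorescence (ex 355/em 460 nm) read each 60 s over 120 min.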
# [8] = target: T1, Broad substrate specificity ATP-binding cassette transporter ABCG2; experiment: Reversal of human ABCG2-mediated resistance to SN-38 in human ABCG2 expressed MDCK2 cells assessed as reduction in SN-38 GI50 after 72 hrs by MTT assay
# [9] = target: T1, Broad substrate specificity ATP-binding cassette transporter ABCG2; experiment: Inhibition of human ABCG2 expressed in baculovirus infected Sf9 cell membrane assessed as inhibition of vanadate sensitive quercetin-stimulated ATPase activity after 20 mins by colorimetric method
# In short: (§2)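 Cholesterol-loaded membranes from Sf9 cells infected with baculovirus carrying human wild-type ABCG2; 10 µg protein per reaction. Buffer: 40 mM MOPS-Tris pH 7.0, 50 mM KCl, 2 mM DTT, 0.5 mM EGTA-Tris, 5 mM azide, 1 mM ouabain. Started with 3.3 mM MgATP, 20 min at 37 °C, stopped with SDS. Pi measured by molybdate/ascorbate colour at 880 nm against K2HPO4 standard.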
# [10] = target: T2, ABCG2 (Homo sapiens, UniProt Q9UNQ0); experiment: Ratio of IC50 for human ABCG2 expressed in baculovirus infected Sf9 cell membrane assessed as inhibition of vanadate sensitive quercetin-stimulated ATPase activity to IC50 for human ABCG2 expressed in baculovirus infected Sf9 cell membrane assessed as inhibition of vanadate sensitive basal ATPase activity; conditions: read-out: Ratio IC50
# T2 sequence (Q9UNQ0 whole entry): T1 sequence (Q9UNQ0 whole entry)
# [11] = target: ABCB1 (Homo sapiens, UniProt P08183); experiment: Inhibition of ABCB1 in human A2780/ADR cells assessed as reduction in calcein AM efflux at 10 uM pre-incubated for 30 mins before calcein AM addition and measured for 60 mins by microplate reader analysis relative to control; format: cell-based; conditions: probe calcein AM
# ABCB1, sequence (P08183 whole entry): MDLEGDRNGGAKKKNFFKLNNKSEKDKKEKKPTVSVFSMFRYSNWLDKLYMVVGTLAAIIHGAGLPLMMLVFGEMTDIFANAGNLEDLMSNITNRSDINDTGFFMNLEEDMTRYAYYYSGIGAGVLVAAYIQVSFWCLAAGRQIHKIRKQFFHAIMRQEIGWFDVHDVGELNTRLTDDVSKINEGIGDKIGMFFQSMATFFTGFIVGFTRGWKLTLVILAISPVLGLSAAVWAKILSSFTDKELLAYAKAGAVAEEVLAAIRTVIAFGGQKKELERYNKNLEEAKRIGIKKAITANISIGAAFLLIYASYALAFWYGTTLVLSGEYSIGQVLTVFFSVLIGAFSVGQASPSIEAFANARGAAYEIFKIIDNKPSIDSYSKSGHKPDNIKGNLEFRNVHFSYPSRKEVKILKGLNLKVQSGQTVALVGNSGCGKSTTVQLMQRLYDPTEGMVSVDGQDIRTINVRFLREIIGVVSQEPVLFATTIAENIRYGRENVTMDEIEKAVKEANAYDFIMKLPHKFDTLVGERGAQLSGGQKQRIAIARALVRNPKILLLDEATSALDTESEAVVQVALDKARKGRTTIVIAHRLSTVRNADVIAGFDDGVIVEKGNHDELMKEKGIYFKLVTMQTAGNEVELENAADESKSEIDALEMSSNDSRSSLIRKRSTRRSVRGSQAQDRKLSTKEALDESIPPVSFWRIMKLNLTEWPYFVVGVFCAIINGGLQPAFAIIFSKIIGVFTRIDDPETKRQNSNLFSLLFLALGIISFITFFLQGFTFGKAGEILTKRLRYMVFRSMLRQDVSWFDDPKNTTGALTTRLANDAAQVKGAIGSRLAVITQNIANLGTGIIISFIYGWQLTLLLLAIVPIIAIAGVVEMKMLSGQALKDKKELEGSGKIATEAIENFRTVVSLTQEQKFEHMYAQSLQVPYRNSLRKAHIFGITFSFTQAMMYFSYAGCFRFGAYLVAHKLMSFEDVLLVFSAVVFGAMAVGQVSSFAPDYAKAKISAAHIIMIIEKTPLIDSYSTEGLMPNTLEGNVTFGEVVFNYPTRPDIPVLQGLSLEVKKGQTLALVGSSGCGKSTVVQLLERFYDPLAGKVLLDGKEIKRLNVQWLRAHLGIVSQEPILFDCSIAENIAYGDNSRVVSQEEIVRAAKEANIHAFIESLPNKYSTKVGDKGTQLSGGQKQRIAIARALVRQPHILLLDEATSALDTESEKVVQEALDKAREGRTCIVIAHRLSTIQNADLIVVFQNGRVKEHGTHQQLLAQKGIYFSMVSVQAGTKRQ
# In short: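 Compound at 10 µM pre-incubated 30 min at 37 °C. Calcein AM added from 3.125 µM solution. Fluorescence (ex 485/em 520 nm) read every 60 s for 60 min.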
# [12] = target: T1, Broad substrate specificity ATP-binding cassette transporter ABCG2; experiment: Inhibition of human ABCG2 expressed in baculovirus infected Sf9 cell membrane assessed as inhibition of vanadate sensitive basal ATPase activity after 20 mins by colorimetric method; in short: as §2
# [13] = Solubility in pH 7.4 Krebs-HEPES buffer assessed as absorbance value at 10 uM after 2 hrs by UV-visible spectrophotometric analysis relative to control; format: physicochemical; conditions: pH 7.4, 2 h
# In short: (§3)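 10 µM test solutions prepared from DMSO stocks as for the Hoechst 33342 assay, in Krebs-HEPES pH 7.4. Absorbance at an absorption peak maximum recorded every 120 s for 2 h at room temperature by UV/visible spectrophotometer.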
# [14] = Solubility in pH 7.4 Krebs-HEPES buffer assessed as compound precipitation at 10 uM after 2 hrs by UV-visible spectrophotometric analysis; format: physicochemical; conditions: pH 7.4, 2 h; in short: as §3
# [15] = Solubility in pH 7.4 Krebs-HEPES buffer at 10 uM after 2 hrs by UV-visible spectrophotometric analysis; format: physicochemical; conditions: pH 7.4, 2 h; in short: as §3
Compound,Ratio [1],GI50 at 72 h [2],Ratio [3],inhibition (INH) [4],GI50 at 72 h [5],IC50 [6],IC50 [7],Activity [8],IC50 [9],selectivity ratio [10],"inhibition at 1 h, 10 µM [11]",IC50 [12],Activity [13],Activity [14],solubility [15]
O=C(c1ccccc1)N1CCc2c([nH]c3ccccc23)C1c1ccc(Cl)c(Cl)c1 (centres undefined),<=20,7290 nM,<=20,Active,6950 nM,365 nM,328 nM,Dose-dependent effect,262 nM,8.4,< 25%,31 nM,,,
O=C(c1ccccc1)N1CCc2c([nH]c3ccccc23)C1c1ccccc1Br (centres undefined),,,,,,,> 10000 nM,,,,< 25%,,40%,,
O=C(c1ccccc1)N1CCc2c([nH]c3ccccc23)C1c1ccc(C(F)(F)F)cc1 (centres undefined),,,,,,,> 10000 nM,,,,< 25%,,,80%,
COc1ccc(C(=O)N2CCc3c([nH]c4ccccc34)C2c2ccc(Cl)c(Cl)c2)cc1 (centres undefined),<=20,4830 nM,<=20,Active,4670 nM,237 nM,233 nM,Dose-dependent effect,285 nM,11,< 25%,26 nM,,,Soluble
O=C(c1ccccc1)N1CCc2c([nH]c3ccccc23)C1c1cccc([N+](=O)[O-])c1 (centres undefined),,,,,,,> 10000 nM,,,,< 25%,,,80%,
COc1cccc(C(=O)N2CCc3c([nH]c4ccccc34)C2c2ccc(Cl)c(Cl)c2)c1 (centres undefined),<=20,6550 nM,<=20,Active,5820 nM,206 nM,238 nM,Dose-dependent effect,262 nM,7,< 25%,38 nM,,,
O=C(c1ccccc1)N1CCc2c([nH]c3ccccc23)C1c1ccccc1Cl (centres undefined),,,,,,,> 10000 nM,,,,< 25%,,40%,,
